Drawing on ChEMBL document CHEMBL4177541, “Identification of Pyridinium with Three Indole Moieties as an Antimicrobial Agent” (J Nat Prod, 2017), this text covers MIC and IC50 for five molecules.

One assay relates to Bacillus cereus. Description: Antimicrobial activity against Bacillus cereus incubated for 20 hrs by CLSI protocol based method. The assay is classed as functional.
The next assay relates to Staphylococcus aureus. Nature of the assay: Antimicrobial activity against methicillin-sensitive Staphylococcus aureus incubated for 20 hrs by CLSI protocol based method. The assay is classed as functional.
A further assay relates to Candida albicans. Description: Antimicrobial activity against Candida albicans incubated for 24 hrs by CLSI protocol based method. The assay is classed as functional.
In the next assay the test system is Escherichia coli. Nature of the assay: Antimicrobial activity against Escherichia coli W3110 incubated for 20 hrs by CLSI protocol based method. The assay is classed as functional. Conditions: W3110, 20 h.
Another assay relates to P388. Description: Cytotoxicity against mouse P388 cells assessed as reduction in cell viability by MTT assay. The assay is classed as functional, cell-based. In outline:
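P388 murine leukemia cells were maintained in DMEM with 10% FBS and penicillin-streptomycin. After compound exposure, MTT (15 μL of a 5.0 mg/mL solution) was added for 3 h. The supernatant was removed and formazan dissolved in DMSO. IC50 was derived.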

Values after ≈ are worked out from the molar mass of the structure shown.

As for `Brc1cc(Br)c[n+](CCc2c[nH]c3ccccc23)c1.[Br-]`, the minimal inhibitory concentration (MIC) (usually the lowest concentration that inhibits growth of the organism) is greater than 100 µg/mL against Bacillus cereus, greater than 100 µg/mL with Staphylococcus aureus, 100 µg/mL against Candida albicans and greater than 100 µg/mL with Escherichia coli. Moreover, the IC50 (usually the concentration needed to halve the response being measured) with P388 is 76 µM.

As for `[Br-].c1ccc2c(CC[n+]3cccc(-c4c[nH]c5ccccc45)c3)c[nH]c2c1`, the MIC was 25 µg/mL with Bacillus cereus, 50 µg/mL with Staphylococcus aureus, 100 µg/mL against Candida albicans and greater than 100 µg/mL with Escherichia coli. Also, the concentration for half-maximal inhibition (IC50) in the assay on P388 is 50 µM.

For `[Br-].c1cc[n+](CCc2c[nH]c3ccccc23)cc1`, the MIC in the assay with Bacillus cereus was greater than 100 µg/mL; against Staphylococcus aureus it was greater than 100 µg/mL; with Candida albicans, 100 µg/mL; against Escherichia coli, greater than 100 µg/mL. In the assay with P388, the IC50 amounted to 53 µM.

With `[Br-].c1ccc2c(CC[n+]3cc(-c4c[nH]c5ccccc45)cc(-c4c[nH]c5ccccc45)c3)c[nH]c2c1`, the minimal inhibitory concentration (MIC) against Bacillus cereus was 0.78 µg/mL; against Staphylococcus aureus, 1.56 µg/mL; against Candida albicans it was 12.5 µg/mL; with Escherichia coli it was greater than 100 µg/mL. In addition, the IC50 with P388 was 1 µM.

As for `CC1(C)S[C@@H]2[C@H](NC(=O)[C@H](N)c3ccccc3)C(=O)N2[C@H]1C(=O)O` [AMPICILLIN], the MIC is 0.063 µg/mL (≈ 0.18 µM) against Bacillus cereus, 0.5 µg/mL (≈ 1.43 µM) in the assay on Staphylococcus aureus, 100 µg/mL (≈ 286 µM) with Candida albicans and 4 µg/mL (≈ 11.4 µM) in the assay with Escherichia coli.
